Like-named read-outs stand apart in the source and are kept apart here. Blank lines part the entries; values can stand above or below the compound they belong to.
How the values were obtained:
RTC91696 normal = assay: Growth inhibition assay; format: cell-based, human; details: 48 h; for efficacy (maximum growth inhibition observed): 1 to 12.5 µmol/L; for EC50: read-out: potency (EC50, concentration needed to induce half maximal efficacy)
Caki-1 cancer [1] = assay: Growth inhibition assay; format: cell-based, human; details: for efficacy (maximum growth inhibition observed): 1 to 12.5 µmol/L; for EC50: read-out: potency (EC50, concentration needed to induce half maximal efficacy)
Outline: (§1)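 Stock is 0.01 mol/L in DMSO, kept at −20°C under subdued light. Cells get 1–12.5 µmol/L or equal-volume DMSO, in triplicate, for 48 h. Growth index is mean treated OD over mean control OD, plotted against concentration. Maximal inhibition comes by nonlinear regression from plots of 2–3 independent experiments.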

HK-2 normal = assay: Growth inhibition assay; format: cell-based, human; details: 48 h; for efficacy (maximum growth inhibition observed): 1 to 12.5 µmol/L; for EC50: read-out: potency (EC50, concentration needed to induce half maximal efficacy)
Outline: as §1

786-O cancer = assay: Growth inhibition assay; format: cell-based, human; details: for efficacy (maximum growth inhibition observed): 48 h, 1 to 12.5 µmol/L; for EC50: read-out: potency (EC50, concentration needed to induce half maximal efficacy), 48 h
Outline: as §1

[2] = system: RTC 91696 normal cultures; assay: Apoptosis assay; format: cell-based, human; details: maximum 72-hour treatment time and 12.5-µmol/L concentration
Outline: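 Floating cells from the medium are pooled with trypsinised adherent cells, pelleted, and stained with Annexin-V-FITC and PI (Vybrant kit #3). Flow cytometry uses 488 nm excitation and 530/575 nm emission. Cultures are at passage 3, in MEMα with EGF 10 ng/mL, hydrocortisone 5 µg/mL, insulin/transferrin/selenous acid 6.35 µg/mL each, 10% FBS and pen/strep. The apoptotic-quadrant percentage comes from four replicate experiments.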

normal HK-2 cell lines = assay: Cell cycle analysis; format: cell-based, human; details: 10 µmol/L, 24 h
Cyclin D1 = assay: Western blot, Cyclin D1; format: cell-based, human; details: SHetA2 treatment
Outline: (§2)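 Lysis is in CytoBuster with protease inhibitor cocktail. 100 µg protein is resolved by SDS-PAGE and blotted to nitrocellulose. Blots are probed with mouse monoclonals (Cyclin D1, PARP-1, Caspase 3), then HRP secondary with luminol detection. Stripped blots are reprobed for β-actin or GAPDH as loading control. Solvent-only DMSO cultures serve as control.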

[3] = system: Caki-1 renal cancer xenografts; assay: Caki-1 renal cancer xenograft; details: for tumor-related deaths: 4 in untreated control group
[4] = system: NF-κB transcriptional activity; assay: NF-κB luciferase reporter assay in Caki-1; format: cell-based, human
[5] = system: livers of SHetA2-treated mice; details: previous xenograft model; cited from earlier work
[6] = animal models; cited from earlier work
WP2 uvrA = assay: Bacterial mutation
TA98 = assay: Bacterial mutation
PARP-1 and Caspase 3 = assay: Western blot, PARP-1 and Caspase 3 cleavage; format: cell-based, human; details: Caki-1 cultures, 10 µmol/L
Outline: as §2

mouse embryos = details: animal models; cited from earlier work
five bacterial strains = assay: Bacterial mutation
E-Cadherin mRNA = assay: Real-time rtPCR of E-Cadherin in Caki-1 cultures; format: cell-based, human
Outline: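 RNA comes from frozen cell pellets (RNeasy). TaqMan real-time PCR for E-Cadherin and 18S is run in triplicate reactions. Expression is normalised to 18S by ΔΔCt and set relative to solvent-only control cultures at each dose or time point. Three independent experiments.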

TA1537 = assay: Bacterial mutation
TA1535 = assay: Bacterial mutation
Caki-1 cancer cell line = assay: Apoptosis assay; format: cell-based, human; details: 10 µmol/L SHetA2, Annexin-V-FITC/PI
TA100 = assay: Bacterial mutation
[7] = system: A498 cancer cell line xenograft; assay: A498 xenograft model; format: in vivo; details: 20, 40, or 60 mg/kg/day; data not shown
Caki-1 cancer [8] = assay: Cell cycle analysis; format: cell-based, human; details: 10 µmol/L, 24 h
[9] = RTC91696 normal, single experiments
[10] = 50 µg/plate (0.125 µmol/L), +S9
[11] = 50 µg/plate (0.125 µmol/L), −S9
[12] = 158 µg/plate (0.393 µmol/L), +S9
[13] = 158 µg/plate (0.393 µmol/L), −S9
[14] = 500 µg/plate (1.245 µmol/L), +S9
[15] = 500 µg/plate (1.245 µmol/L), −S9
[16] = 1581 µg/plate (3.937 µmol/L), +S9
[17] = 1581 µg/plate (3.937 µmol/L), −S9
[18] = 5000 µg/plate (12.452 µmol/L), +S9
[19] = 5000 µg/plate (12.452 µmol/L), −S9
[20] = 1.58 µg/plate (0.004 µmol/L), +S9
[21] = 1.58 µg/plate (0.004 µmol/L), −S9
[22] = 5.0 µg/plate (0.012 µmol/L), +S9
[23] = 15.8 µg/plate (0.039 µmol/L), +S9
[24] = positive control 0.5 µg/plate, −S9

EC50 (Caki-1 cancer [1]; Caki-1 cancer, 48 h): 7.14 ± 0.22 µM | EC50 (786-O cancer): 7.15 ± 0.81 µM
Compound: COC(=O)c1ccc(NC(=O)Nc2ccc3c(c2)C(C)(C)CC(C)(C)S3)cc1 [SHetD3]
efficacy (maximum growth inhibition observed) (RTC91696 normal; [9]): 46.27% ± 0.95% | EC50 (RTC91696 normal; [9]): 9.42 ± 0.43 µM | efficacy (maximum growth inhibition observed) (Caki-1 cancer [1]; Caki-1 cancer, 48 h): 56.99% ± 12.12% | efficacy (maximum growth inhibition observed) (HK-2 normal; HK-2 normal): 26.37% ± 0.22% | EC50 (HK-2 normal; HK-2 normal): 6.91 ± 0.66 µM | efficacy (maximum growth inhibition observed) (786-O cancer): 61.52% ± 1.44%

Compound: CC1(C)CC(C)(C)c2cc(NC(=S)Nc3ccc([N+](=O)[O-])cc3)ccc2S1 [SHetA2]
EC50 (RTC91696 normal; Homo sapiens): 4.57 ± 0.49 µM | efficacy (maximum growth inhibition observed) (RTC91696 normal; [9]): 36.84% ± 6.80% | induction of apoptosis in normal cells [2]: did not induce apoptosis | percentages of cells in the G0-G1 phase of the cell cycle (normal HK-2 cell lines): increased the percentages of cells in the G0-G1 phase | time to decreased expression of Cyclin D1 (Cyclin D1): ≤ 1 h | tumor-related deaths ([3]; 20 mg/kg/day oral): 3 | tumor-related deaths ([3]; 40 mg/kg/day oral): 6 | maximal growth inhibition of xenograft tumors ([3]; 60 mg/kg/day oral for 30 days, day 34 (23rd day of treatment)): 36% | tumor-related deaths ([3]; 60 mg/kg/day oral): 6 | body weight of the animals compared with the control group ([3]; 20, 40, 60 mg/kg/day oral for 30 days): None of the treatment concentrations altered the body weight | reduction of xenograft tumor sizes ([3]; 20 and 40 mg/kg/day oral for 30 days): not statistically significant | time to inhibition of NF-κB activity ([4]; 10 µmol/L SHetA2): ≤ 30 min | tumor necrosis factor α induced NF-κB transcriptional activity ([4]; 10 µmol/L SHetA2, 20 ng/mL TNFα, 4 or 8 h): significantly inhibited | liver damage (necrosis, fatty changes, inflammation in portal tracts) [5]: no liver damage | efficacy (maximum growth inhibition observed) (Caki-1 cancer [1]; Caki-1 cancer, 48 h): 84.40% ± 3.86% | EC50 (Caki-1 cancer [1]; Homo sapiens, CAKI-1, 48 h): 4.93 ± 0.22 µM | skin irritancy [6]: did not induce skin irritancy or teratogenicity | efficacy (maximum growth inhibition observed) (HK-2 normal; HK-2 normal): 51.02% ± 7.07% | EC50 (HK-2 normal; Homo sapiens): 4.5 ± 0.28 µM | number of revertant colonies, Mean (WP2 uvrA; [10]): 27 | number of revertant colonies, Mean (WP2 uvrA; [11]): 17 | number of revertant colonies, Mean (WP2 uvrA; [12]): 18 | number of revertant colonies, Mean (WP2 uvrA; [13]): 14 | number of revertant colonies, Mean (WP2 uvrA; [14]): 22 | number of revertant colonies, Mean (WP2 uvrA; [15]): 18 | number of revertant colonies, Mean (WP2 uvrA; [16]): 17 | number of revertant colonies, Mean (WP2 uvrA; [17]): 10 | number of revertant colonies, Mean (WP2 uvrA; [18]): 13 | number of revertant colonies, Mean (WP2 uvrA; [19]): 12 | number of revertant colonies, Mean (TA98; [20]): 48 | number of revertant colonies, Mean (TA98; [21]): 16 | number of revertant colonies, Mean (TA98; [22]): 45 | number of revertant colonies, Mean (TA98; [23]): 52 | number of revertant colonies, Mean (TA98; [10]): 49 | number of revertant colonies, Mean (TA98; [12]): 12 | efficacy (maximum growth inhibition observed) (786-O cancer): 72.00% ± 5.06% | time to cleavage of PARP-1 and Caspase 3 (PARP-1 and Caspase 3): ≤ 16 h | teratogenicity (mouse embryos): did not induce skin irritancy or teratogenicity | mutagenicity of metabolites (number of revertant colonies) (five bacterial strains; preincubation with S9 microsomal fractions): no effect on the number of revertant colonies | mutagenicity (increase in revertant colony counts) (five bacterial strains; without S9): neither SHetA2 nor SHetA3 induced substantial increases in the revertant colony counts | time to upregulation of E-Cadherin mRNA (E-Cadherin mRNA): ≤ 1 h | induction of E-Cadherin steady-state mRNA (E-Cadherin mRNA; 4 hours of treatment): 20 fold | induction of E-Cadherin steady-state mRNA (E-Cadherin mRNA; 24 hours of treatment): 60 fold | number of revertant colonies, Mean (TA1537; [20]): 23 | number of revertant colonies, Mean (TA1537; [21]): 9 | number of revertant colonies, Mean (TA1537; [22]): 21 | number of revertant colonies, Mean (TA1537; [23]): 21 | number of revertant colonies, Mean (TA1535; [10]): 15 | number of revertant colonies, Mean (TA1535; [11]): 19 | number of revertant colonies, Mean (TA1535; [12]): 20 | number of revertant colonies, Mean (TA1535; [13]): 26 | number of revertant colonies, Mean (TA1535; [14]): 22 | number of revertant colonies, Mean (TA1535; [15]): 18 | number of revertant colonies, Mean (TA1535; [16]): 19 | number of revertant colonies, Mean (TA1535; [17]): 21 | number of revertant colonies, Mean (TA1535; [18]): 22 | number of revertant colonies, Mean (TA1535; [19]): 16 | percentage of cells in the quadrant corresponding to apoptosis (Caki-1 cancer cell line): increased the percentage of Caki-1 cancer cells | number of revertant colonies, Mean (TA100; [20]): 136 | number of revertant colonies, Mean (TA100; [21]): 136 | number of revertant colonies, Mean (TA100; [22]): 124 | number of revertant colonies, Mean (TA100; [23]): 171 | sensitivity of A498 xenograft [7]: did not exhibit significant sensitivity | percentages of cells in the G0-G1 phase of the cell cycle (Caki-1 cancer [8]): increased the percentages of cells in the G0-G1 phase

Compound: [N-]=[N+]=[N-].[Na+] [NaAZ, reference compound]
number of revertant colonies, Mean (TA1535; [24]): 304 | number of revertant colonies, Mean (TA100; [24]): 511

EC50 (Caki-1 cancer [1]; Caki-1 cancer, 48 h): 5.07 ± 0.15 µM | EC50 (786-O cancer): 2.56 ± 0.34 µM
Compound: CCOC(=O)c1ccc(NC(=O)Nc2ccc3c(c2)C(C)(C)CC(C)(C)S3)cc1 [SHetA4]
efficacy (maximum growth inhibition observed) (RTC91696 normal; [9]): 39.67% ± 2.52% | EC50 (RTC91696 normal; [9]): 7.55 ± 0.51 µM | efficacy (maximum growth inhibition observed) (Caki-1 cancer [1]; Caki-1 cancer, 48 h): 68.92% ± 6.94% | efficacy (maximum growth inhibition observed) (HK-2 normal; HK-2 normal): 26.35% ± 0.80% | EC50 (HK-2 normal; HK-2 normal): 5.19 ± 0.25 µM | efficacy (maximum growth inhibition observed) (786-O cancer): 45.04% ± 4.80%

Compound: CC1(C)CC(C)(C)c2cc(NC(=O)Nc3ccc([N+](=O)[O-])cc3)ccc2S1 [SHetC2]
efficacy (maximum growth inhibition observed) (RTC91696 normal; [9]): 52.31% ± 7.38% | EC50 (RTC91696 normal; [9]): 7.67 ± 0.49 µM | efficacy (maximum growth inhibition observed) (Caki-1 cancer [1]; Caki-1 cancer, 48 h): 85.71% ± 4.53% | EC50 (Caki-1 cancer [1]; Caki-1 cancer, 48 h): 4.91 ± 0.29 µM | efficacy (maximum growth inhibition observed) (HK-2 normal; HK-2 normal): 52.67% ± 1.84% | EC50 (HK-2 normal; HK-2 normal): 4.47 ± 0.49 µM | efficacy (maximum growth inhibition observed) (786-O cancer): 78.53% ± 6.11% | EC50 (786-O cancer): 7.48 ± 0.34 µM

Source: paper PMC2888972 (Molecular cancer therapeutics, 2009)
